In the EternaBench riboswitch data:

Tested on: MS2 coat protein
Assay: apparent Kd, MS2 coat protein; higher = weaker binding; RNA-MaP array; FMN 200 µM where present
Method in brief: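 On Illumina sequencing-chip clusters, designs were transcribed by stalled E. coli RNA polymerase and titrated with SNAP-549-labelled MS2 coat protein (0.7 or 1.5 nM, doubling to 3 µM), without and then with constant ligand, in 100 mM Tris-HCl pH 7.5, 80 mM KCl, 4 mM MgCl2, BSA, DTT, yeast tRNA and Tween-20. Apparent Kd is the median of filtered per-cluster curve fits to green signal normalised to red-channel RNA signal and control-cluster median Fmax.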

[1] = designed as: OFF switch for flavin mononucleotide, no ligand
[2] = ligand present: flavin mononucleotide, designed as: OFF switch for flavin mononucleotide
[3] = designed as: ON switch for flavin mononucleotide, no ligand
[4] = ligand present: flavin mononucleotide, designed as: ON switch for flavin mononucleotide

Sequence | apparent Kd [1] [nM] | apparent Kd [2] [nM] | apparent Kd [3] [nM] | apparent Kd [4] [nM]
CCAGGCUUCGAGAAGGACAUGAGGAUCACCCAUGUGCGUGUAAAACAGCCAAAAGGCUGCAUCAUGUAGGAUAUCGGAGUCUGC | 275 | 95.5 | – | –
AGAGUUGACUCAGGAUAUACGGGAAUGUGCCGCGACAUGAGGAUCACCCAUGUAGAAGGGAGAGAGAAGAAGAGAUGUAGAAGA | 56.1 | 54 | – | –
ACAUGAUAUGUAGGAUAUCACUACUUGUGUUAUAAAAUUGUAAUUUAGGAUUGAGAAGGACAUUUACAUGAGGAUCACCCAUGU | 14.7 | 11.6 | – | –
CGAUAAAGGUGAGGAUAUGAGAAUAGAAAGAAAUCAGAAGGCACACAUGAGGAUCACCCAUGUGAGUUCUUGAGAUUACAUGGU | 14.9 | 15.1 | – | –
AAUGUUGAUGUGAGGAUAUACAUAGUUUGACCGUAGUAGAAGGCACAUGAGGAUCACCCAUGUAGAUGUUUGGU | 12 | 24.2 | – | –
CUGACGUUUGAAGGAUAUGACAUGUUGAAGCGUAUUGACAGCCCUGCACAUGAGGAUCACCCAUGUCAGAAGGUCAACCGUUGA | 7.11 | 20.3 | – | –
GUGACGAAUGUAGGAUAUGCUGACCAAUGGUCAGCAGAAGGACAUGAGGAUCACCCAUGUCAUCCUUAUAAUGAAUAACGUCAC | 13.5 | 18.6 | – | –
GACCCAAAUGAGAAGGUGUGUAUAAAUUAUGUACAAGGAUAUCGGUCGAGCGUGUUGACAUGAGGAUCACCCAUGUUGUGGGUU | – | – | 139 | 56.2
UGUGCAUCAGGAUAUAUGUGGCGACCGUGAGGUCGAAGGUUACAUGAGGAUCACCCAUGUAGAAGGGAUGUACU | 63.2 | 187 | – | –
AAAAAACAUGAGGAUCACCCAUGUGAGGAUAUAGGAAAAAAAAAAAAAAAAAAAAAAACUAGAAGGCACAAAAA | 55.4 | 74.6 | – | –
CCCGAGUUAGGAUAUCGGACUGGCCCGCACAGGCUAGCAAUUGAGAAGGAACAUGAGGAUCACCCAUGUGAGUA | 24.2 | 61.6 | – | –
GCUUGAGCUGUGAGGAUAUGAGUUCGGAAAUGAGCUUAGAAGGCACAUGAGGAUCACCCAUGUAAGGUUCGAGU | 38 | 17.7 | – | –
GGGUACAUCGGAGGAUAUCAUGUAAAUACAUGAGGAUCACCCAUGUCGAUGGAGACAUCGGAGAUUGAGAAGGACGAUGUACCG | – | – | 320 | 14
CUGGUUGUCGAGGAUAUGUCCCGGCUCGCUGACGCAGAAGGCGACACAUGAGGAUCACCCAUGUCGGUUCGCGU | 20.1 | 21.8 | – | –
GAAUAGGCAGGAUAUACAUGAGGAUCACCCAUGUGCCGGCGAAAGGUACGUUCGAAAGGUAGAAGGGCCUAAAC | 78.6 | 288 | – | –
AAAUUGGUAGAGGAUAUCGGAUAGGAUUUACUGCGAGAAGGCUGCACAUGAGGAUCACCCAUGUUCUGUUGGGA | 123 | 152 | – | –
GUGAUACAUGAGGAUCACCCAUGUCACCUCACACGAGGAUAUCUGUGCAGUACUCAGUACGGAGAAGGCGUGGAAA | – | – | 96.7 | 26.4
UACAUGGAACAGAAGGGCAAUUUAUUUAAUUAUUAUUUAGAACAGCUUUGCAGGAUAUGUUUAACAUGAGGAUCACCCAUGUAC | – | – | 57.6 | 17.4
GUGCCUAACUAGAAGGCCGAUAGCAAAGCUAUCGGAGGAUAUGGGUUCCGGAAACGGACAUGAGGAUCACCCAUGUGGCACAAA | – | – | 86.5 | 12.8
GCGCAAGCAUGAGGAUAUGUAUUAAAUAAUAAUACAGAAGGCAUGUCAAAUGACAUGAGGAUCACCCAUGUUGGCAAAAUGCGC | – | – | 45.8 | 10.5
GCGAUGAUCGAGAAGGCCACUACAUGAGGAUCACCCAUGUCGUGGUGUAUUGGAGGAUAUCGAUCGGCGUCUUAUGAGGACAUG | 5.02 | 8.26 | – | –
CGCCAUCCCGUUGGCGUGAGGAUACCAGAAGGGACGAUCUCACAUGAGGAUCACCCAUGUUAUAGUCAGGAUAUGGGUUCAUCA | – | – | 135 | 14.2
UUACAGUGCGGGUAGGAUAUGUAGGGUGGUACAUGAGGAUCACCCAUGUAUCCACCCUUCGACCGGCAGAAGGGCCUGUCACUGC | – | – | 14.3 | 14.3
UGCCGGAGCAGAGGAUAUUACAUGAGGAUCACCCAUGUAUGAACCAAUAGCUGGAAACAGCAAUGUAAGAAGGCUGCUCCGACA | 13.4 | 144 | – | –

Sequence | apparent Kd [1] [nM] | apparent Kd [2] [nM] | apparent Kd [3] [nM] | apparent Kd [4] [nM]
GGACCUCCUGAGGAUAUUGUAUCACCUGAUUGAUAAGAAGGCAGAACAUGAGGAUCACCCAUGUGGGUACUCGG | 168 | 145 | – | –
CUUUUGUGAGGAUAUUCGUAGUAGGGUCAUGGUACUAUUACGGAGAAGGCACAUGAGGAUCACCCAUGUUCCUU | 15.4 | 45.1 | – | –
GUCCGAAGGGAGAAGGGCUAGGAGGUCCAGCUUAUGUGUGUUGCAACAUGAGGAUCACCCAUGUAGCAGGAUAUCCCUUGUACA | 54.2 | 267 | – | –
AAAGUGUGAAGCAGGGUGCUACAUGAGGAUCACCCAUGUCGGAGAAGGGCGCCGUUUCGCAGGGUGUAGGAUAUCUGGCGUGCA | 132 | 109 | – | –
ACAGCAGUAGGAUAUACAUCACCAUCCGACCGUUGAUUUCAACAUGAGGAUCACCCAUGUAGAAGGGCUAGUUG | 93.2 | 65.7 | – | –
CACUGCAUGUAAGGAUAUCGACUGGAAUACAGUCGAGAAGGUACAUGAGGAUCACCCAUGUAAAUAAUAAUAAAUAAAGCAGUG | 15.3 | 24.4 | – | –
AGUUGUAAACAGAACAUGAGGAUCACCCAUGUGCUCUCGUGUAAGGAUAUACAUUCGUAUGGAAAGUAGAAGGUACUAAUUAUG | – | – | 78.4 | 78.7
AACGUCCUAGGAUAUACGCUGGGACUCGCCAUGUGGGCCCUACAUGAGGAUCACCCAUGUAGAAGGAGGACAUG | 19.5 | 12.9 | – | –
GCAGCACAGAUUUACAUGAGGAUCACCCAUGUCUAUUAAGAUGAGGAUAUGCUUCGAAUGAUGUUGCAGAAGGCAUUGUGCUGC | – | – | 10.9 | 6.6
AAAAGACAUGAGGAUCACCCAUGUUAAGACGUGGGAGGAUAUGCAUGGCAAACAUGCUGUGCAGAAGGCCCGUGUC | – | – | 58.4 | 23.1
AGUUAGAUAGCGAUAUGAUCGAGAGAUCAUGUCGCUAAAUUUAGAAGGACAUGAGGAUCACCCAUGUAGGAUAUGGGAGUAGAA | – | – | 143 | 59.3
UAAAUGUGAGGAUAUUCGAUUAACUCGGAGACGAGUUGAUCGGAGAAGGCACAUGAGGAUCACCCAUGUUCCUU | 24.8 | 232 | – | –
ACAUAAAUUCGAGGAUAUCGGUGAAAUAAUUUACGAGAAGGCGAUAAUAGUUAUAAACUUAUAGACAUGAGGAUCACCCAUGUA | – | – | 31.6 | 32.4
CCUCCGUAUGAGGAUAUCGUCCAGGAAACUGGACGAGAAGGCAUGACAUGAGGAUCACCCAUGUUAACGUGAUG | 19.8 | 52.1 | – | –
UGCAUGGUAGGAUAUACGGAACAUUAGGGUUUGUUAUGUGGACAUGAGGAUCACCCAUGUAGAAGGGCCGUGCU | 45.9 | 72.3 | – | –
UGAUAGGACAGAGGAUAUACCGAUAGGAUCUACUAUCGAAUAAUCCUCACAUGAGGAUCACCCAUGUAGAAGGCUGUCCUAUCU | 19.7 | 144 | – | –
GGUACUCAAAGAGUACCAAUAUGAACAUGAGGAUCACCCAUGUAGGAUAUGCUACUCAAAGAGUAGCAGAAGGACAUGUGUCUA | 16.7 | 75.5 | – | –
AAAGGACGAGGAUAUACAUGAGGAUCACCCAUGUAAAAAGCGUAGCAAAAGUGCUUAUGUAGAAGGCGUCCAAA | 21.9 | 59.2 | – | –
ACUUGCUUGCAGAAGGGUGACAUGAGGAUCACCCAUGUAGCGGGCCGGCUUAAAGUCAGCGCGCCACAGGAUAUGCAGGCCUCG | – | – | 14.2 | 35.1
AAAAAACAUGAGGAUCACCCAUGUGAGGAUAUCCAAAAGUCAAAGAAAAAGACGAAAAGGAGAAGGCACAAAAA | 72.8 | 84.8 | – | –
GUGCAUUCGUAGAAGGGUGACAUGAGGAUCACCCAUGUGCGCUGGGCUCGGGAGGCAUCAGCGCCACAGGAUAUACGAAGCACC | – | – | 66.8 | 48.6
UGUCGGAGCAGAGGAUAUUACAUGAGGAUCACCCAUGUAUGAACCAAUAGCUGGAAACAGCAAUGUAAGAAGGCUGCUCCGAAA | 12.3 | 176 | – | –
GUGGUUGUCGUAGGAUAUGUAGGAUAUUCCUACAUGAGGAUCACCCAUGUUCGCAUGGAAGAAGGACGGAAGGACGAUGACCAC | – | – | 156 | 129
GACAUGAGGAUCACCCAUGUCCAUGCAAGAGUAGUUGAGACCAGAAGGACCGUGCGGAGCGCAGGGUAGGAUAUGGAGCCCUCA | – | – | 32.4 | 9.46
